One block for each compound: values may come before it.
Experiments:
[1] = Inhibition of Escherichia coli BL21(DE3) LpxC C63A mutant using UDP-3-O-(R-3-hydroxymyristoyl)-N-acetylglucosamine as substrate incubated for 30 mins by o-phthaldialdehyde-2-mercaptoethanol based fluorescence assay
Escherichia coli [2] = assay: Antibacterial activity against Escherichia coli BL21(DE3) cells assessed as diameter of zone of growth inhibition after overnight incubation at 37 degC by agar disc diffusion clearance assay; format: functional
How it was run: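 Overnight LB broth cultures (37 °C, 200 rpm); 150 µL spread on LB agar. 6 mm filter discs loaded with 15 µL of 10 mM compound in DMSO. DMSO disc as negative control, CHIR-090 as positive control. Plates kept overnight at 37 °C, then diameter of the growth-inhibition zone measured.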

[3] = Inhibition of Escherichia coli BL21(DE3) LpxC C63A mutant using UDP-3-O-(R-3-hydroxymyristoyl)-N-acetylglucosamine as substrate incubated for 30 mins by Cheng-Prusoff equation analysis
Escherichia coli [4] = assay: Antibacterial activity against envA mutant Escherichia coli D22 cells assessed as diameter of zone of growth inhibition after overnight incubation at 37 degC by agar disc diffusion clearance assay; format: functional
How it was run: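 E. coli D22 (defective strain) grown overnight in LB broth at 37 °C, 200 rpm; 150 µL of overnight suspension spread on LB agar. 6 mm filter paper discs loaded with 15 µL compound (10 mM in DMSO); DMSO disc as negative control, CHIR-090 as positive control. Plates incubated overnight at 37 °C; growth-inhibition zone diameter measured.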

SMILES: O=C(NO)[C@@H]1O[C@@H](c2ccc(C#Cc3ccccc3)cc2)[C@@H](O)[C@H]1O
IC50 [1]: 24 µM
diameter of the inhibition zone (DIZ) (Escherichia coli [2]): <6 mm
Ki [3]: 3.3 µM
diameter of the inhibition zone (DIZ) (Escherichia coli [4]): 18 mm

SMILES: CC1(C)O[C@@H]2[C@H](O1)[C@H](c1ccc(C#Cc3ccc(CN4CCOCC4)cc3)cc1)O[C@@H]2C(=O)NO
IC50 [1]: > 200 µM
diameter of the inhibition zone (DIZ) (Escherichia coli [2]): <6 mm
Ki [3]: > 27.6 µM
diameter of the inhibition zone (DIZ) (Escherichia coli [4]): 14.7 mm

SMILES: O=C(NO)[C@@H](CO)O[C@@H](CO)c1ccc(C#Cc2ccc(CN3CCOCC3)cc2)cc1
IC50 [1]: 180 µM
diameter of the inhibition zone (DIZ) (Escherichia coli [2]): <6 mm
Ki [3]: 25 µM
diameter of the inhibition zone (DIZ) (Escherichia coli [4]): 20.3 mm

SMILES: O=C(NO)[C@@H]1C[C@H](O)[C@H](c2ccc(C#Cc3ccc(CN4CCOCC4)cc3)cc2)O1
IC50 [1]: 87 µM
diameter of the inhibition zone (DIZ) (Escherichia coli [2]): <6 mm
Ki [3]: 12 µM
diameter of the inhibition zone (DIZ) (Escherichia coli [4]): 15.3 mm

SMILES: O=C(NO)[C@H](CO)O[C@@H](CO)c1ccc(C#CC#Cc2ccccc2)cc1
IC50 [1]: 4.4 µM
diameter of the inhibition zone (DIZ) (Escherichia coli [2]): 9 mm
Ki [3]: 0.6 µM
diameter of the inhibition zone (DIZ) (Escherichia coli [4]): 18 mm

IC50 [1]: 42 µM
SMILES: O=C(NO)[C@@H]1O[C@H](c2ccc(C#Cc3ccc(CN4CCOCC4)cc3)cc2)[C@@H](O)[C@H]1O
diameter of the inhibition zone (DIZ) (Escherichia coli [2]): <6 mm
Ki [3]: 5.8 µM

SMILES: O=C(NO)[C@H](CO)O[C@@H](CO)c1ccc(C#Cc2ccccc2)cc1
IC50 [1]: 150 µM
diameter of the inhibition zone (DIZ) (Escherichia coli [2]): 6.8 mm
Ki [3]: 21 µM
diameter of the inhibition zone (DIZ) (Escherichia coli [4]): 21.3 mm

SMILES: O=C(NO)[C@H](CO)O[C@H](CO)c1ccc(C#Cc2ccccc2)cc1
IC50 [1]: > 200 µM
diameter of the inhibition zone (DIZ) (Escherichia coli [2]): <6 mm
Ki [3]: > 27.6 µM
diameter of the inhibition zone (DIZ) (Escherichia coli [4]): 16.2 mm

SMILES: O=C(NO)[C@H]1O[C@H](c2ccc(C#Cc3ccc(CN4CCOCC4)cc3)cc2)[C@@H](O)[C@H]1O
IC50 [1]: 34 µM
diameter of the inhibition zone (DIZ) (Escherichia coli [2]): 9.8 mm
Ki [3]: 4.7 µM
diameter of the inhibition zone (DIZ) (Escherichia coli [4]): 20.2 mm

SMILES: O=C(NO)[C@H]1O[C@H](c2ccc(C#Cc3ccccc3)cc2)[C@@H](O)[C@H]1O
IC50 [1]: 43 µM
diameter of the inhibition zone (DIZ) (Escherichia coli [2]): 6.8 mm
Ki [3]: 5.9 µM
diameter of the inhibition zone (DIZ) (Escherichia coli [4]): 13.6 mm

SMILES: O=C(NO)[C@H]1O[C@@H](c2ccc(C#Cc3ccccc3)cc2)[C@@H](O)[C@H]1O
IC50 [1]: > 200 µM
diameter of the inhibition zone (DIZ) (Escherichia coli [2]): <6 mm
Ki [3]: > 27.6 µM
diameter of the inhibition zone (DIZ) (Escherichia coli [4]): 6.5 mm

SMILES: O=C(NO)[C@@H](CO)O[C@@H](CO)c1ccc(C#Cc2ccccc2)cc1
IC50 [1]: > 200 µM
diameter of the inhibition zone (DIZ) (Escherichia coli [2]): <6 mm
Ki [3]: > 27.6 µM
diameter of the inhibition zone (DIZ) (Escherichia coli [4]): 9.3 mm

SMILES: O=C(NO)[C@@H]1O[C@@H](c2ccc(C#Cc3ccc(CN4CCOCC4)cc3)cc2)[C@@H](O)[C@H]1O
IC50 [1]: 10 µM
diameter of the inhibition zone (DIZ) (Escherichia coli [2]): <6 mm
Ki [3]: 1.4 µM
diameter of the inhibition zone (DIZ) (Escherichia coli [4]): 22.1 mm

SMILES: CO[C@H]1[C@@H](O)[C@@H](C(=O)NO)O[C@H]1c1ccc(C#Cc2ccc(CN3CCOCC3)cc2)cc1
IC50 [1]: > 200 µM
diameter of the inhibition zone (DIZ) (Escherichia coli [2]): <6 mm
Ki [3]: > 27.6 µM
diameter of the inhibition zone (DIZ) (Escherichia coli [4]): 20.5 mm

SMILES: O=C(NO)[C@H]1O[C@@H](c2ccc(C#Cc3ccc(CN4CCOCC4)cc3)cc2)[C@@H](O)[C@H]1O
IC50 [1]: > 200 µM
diameter of the inhibition zone (DIZ) (Escherichia coli [2]): <6 mm
Ki [3]: > 27.6 µM
diameter of the inhibition zone (DIZ) (Escherichia coli [4]): 13.2 mm

SMILES: O=C(NO)[C@@H]1O[C@H](c2ccc(C#CC#Cc3ccccc3)cc2)[C@@H](O)[C@H]1O
IC50 [1]: 5 µM
diameter of the inhibition zone (DIZ) (Escherichia coli [2]): 10.7 mm
Ki [3]: 0.69 µM
diameter of the inhibition zone (DIZ) (Escherichia coli [4]): 14.5 mm

SMILES: O=C(NO)[C@@H]1O[C@H](c2ccc(C#Cc3ccccc3)cc2)[C@@H](O)[C@H]1O
IC50 [1]: > 200 µM
diameter of the inhibition zone (DIZ) (Escherichia coli [2]): <6 mm
Ki [3]: > 27.6 µM
diameter of the inhibition zone (DIZ) (Escherichia coli [4]): 16.3 mm

SMILES: O=C(NO)[C@@H]1O[C@@H](c2ccc(C#CC#Cc3ccccc3)cc2)[C@@H](O)[C@H]1O
IC50 [1]: 15 µM
diameter of the inhibition zone (DIZ) (Escherichia coli [2]): <6 mm
Ki [3]: 2.1 µM
diameter of the inhibition zone (DIZ) (Escherichia coli [4]): 15.7 mm

SMILES: O=C(NO)[C@H](CO)O[C@@H](CO)c1ccc(C#Cc2ccc(CN3CCOCC3)cc2)cc1
IC50 [1]: 21 µM
diameter of the inhibition zone (DIZ) (Escherichia coli [2]): 14.3 mm
Ki [3]: 2.9 µM
diameter of the inhibition zone (DIZ) (Escherichia coli [4]): 27.9 mm

SMILES: O=C(NO)[C@@H](CO)O[C@@H](CO)c1ccc(C#CC#Cc2ccccc2)cc1
IC50 [1]: 20 µM
diameter of the inhibition zone (DIZ) (Escherichia coli [2]): 7.1 mm
Ki [3]: 2.7 µM
diameter of the inhibition zone (DIZ) (Escherichia coli [4]): 10.5 mm

SMILES: O=C(NO)[C@@H](CO)O[C@H](CO)c1ccc(C#Cc2ccc(CN3CCOCC3)cc2)cc1
IC50 [1]: 8 µM
diameter of the inhibition zone (DIZ) (Escherichia coli [2]): 16 mm
Ki [3]: 1.1 µM
diameter of the inhibition zone (DIZ) (Escherichia coli [4]): 26.1 mm

SMILES: O=C(NO)[C@H](CO)O[C@H](CO)c1ccc(C#CC#Cc2ccccc2)cc1
IC50 [1]: 1.7 µM
diameter of the inhibition zone (DIZ) (Escherichia coli [2]): 13.7 mm
Ki [3]: 0.23 µM
diameter of the inhibition zone (DIZ) (Escherichia coli [4]): 21.3 mm

SMILES: O=C(NO)[C@H]1O[C@@H](c2ccc(C#CC#Cc3ccccc3)cc2)[C@@H](O)[C@H]1O
IC50 [1]: 32 µM
diameter of the inhibition zone (DIZ) (Escherichia coli [2]): <6 mm
Ki [3]: 4.4 µM
diameter of the inhibition zone (DIZ) (Escherichia coli [4]): 9 mm

SMILES: O=C(NO)c1ccc(-c2ccc(C#Cc3ccccc3)cc2)o1
diameter of the inhibition zone (DIZ) (Escherichia coli [2]): <6 mm
diameter of the inhibition zone (DIZ) (Escherichia coli [4]): 8 mm

SMILES: CO[C@@H]1[C@H](O)[C@H](c2ccc(C#Cc3ccc(CN4CCOCC4)cc3)cc2)O[C@@H]1C(=O)NO
IC50 [1]: > 200 µM
diameter of the inhibition zone (DIZ) (Escherichia coli [2]): <6 mm
Ki [3]: > 27.6 µM
diameter of the inhibition zone (DIZ) (Escherichia coli [4]): 11.7 mm

SMILES: O=C(NO)[C@H](CO)O[C@H](CO)c1ccc(C#Cc2ccc(CN3CCOCC3)cc2)cc1
IC50 [1]: 2.6 µM
diameter of the inhibition zone (DIZ) (Escherichia coli [2]): 9.6 mm
Ki [3]: 0.35 µM
diameter of the inhibition zone (DIZ) (Escherichia coli [4]): 20.4 mm
